Experimental data taken from PMC4091728 (Chembiochem : a European journal of chemical biology, 2014).

What was measured:
[1] = tested on: Trypanosoma cruzi (CA-I/72 trypomastigotes) in mouse C2C12 myoblasts; assay: EC50 in cell-based assay using T. cruzi-infected mouse C2C12 myoblasts; details: highest concentration 10 μM
TcCYP51 = TcCYP51 (Trypanosoma cruzi, UniProt Q7Z1V1); assay: Binding affinity by UV-vis spectroscopy
In short: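 Recombinant TcCYP51 at 1 μM in 100 mM potassium phosphate, pH 7.5, with 10% glycerol, at 23°C, in a 1-cm quartz cuvette. Titrated stepwise with test compound from a 100 μM DMSO stock, with equal solvent added to the reference cuvette. The absorbance shift between 425 and 390 nm was fitted to the quadratic tight-binding equation to give KD.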

TcCYP51, sequence (Q7Z1V1 whole entry): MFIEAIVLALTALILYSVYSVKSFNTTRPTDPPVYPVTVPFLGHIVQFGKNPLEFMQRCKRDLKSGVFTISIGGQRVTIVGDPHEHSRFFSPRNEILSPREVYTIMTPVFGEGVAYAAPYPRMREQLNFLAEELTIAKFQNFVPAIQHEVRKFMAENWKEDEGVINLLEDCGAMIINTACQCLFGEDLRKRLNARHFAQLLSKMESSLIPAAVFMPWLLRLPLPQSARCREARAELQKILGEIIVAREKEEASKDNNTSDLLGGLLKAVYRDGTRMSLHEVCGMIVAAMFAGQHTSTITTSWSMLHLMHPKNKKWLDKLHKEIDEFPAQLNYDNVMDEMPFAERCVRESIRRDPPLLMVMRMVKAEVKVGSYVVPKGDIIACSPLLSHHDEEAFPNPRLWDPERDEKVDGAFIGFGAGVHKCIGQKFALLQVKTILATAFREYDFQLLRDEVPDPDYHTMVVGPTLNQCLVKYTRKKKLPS

SMILES | Kd (TcCYP51) | anti-T. cruzi potency in cell culture, in words [1]
O=C(N[C@H](Cc1c[nH]c2ccccc12)C(=O)Nc1ccncc1)c1ccc(N2CCN(S(=O)(=O)c3cccs3)CC2)cc1F [compound 3, (R)-N-(3-(1H-Indol-3-yl)-1-oxo-1-(pyridin-4-ylamino)propan-2-yl)-2-fluoro-4-(4-(thiophen-2-ylsulfonyl)piperazin-1-yl)benzamide] | ≤ 10 nM | sub-nanomolar
N#Cc1ccc(S(=O)(=O)N2CCN(c3ccc(C(=O)N[C@H](Cc4c[nH]c5ccccc45)C(=O)Nc4ccncc4)c(F)c3)CC2)cc1 [compound 4, (R)-N-(3-(1H-Indol-3-yl)-1-oxo-1-(pyridin-4-ylamino)propan-2-yl)-4-(4-((4-cyanophenyl)sulfonyl)piperazin-1-yl)-2-fluorobenzamide] | 47 ± 19 nM | –
O=C(N[C@H](Cc1c[nH]c2ccccc12)C(=O)Nc1ccncc1)c1ccc(N2CCN(S(=O)(=O)c3ccc(C(F)(F)F)cc3)CC2)cc1F [compound 6, (R)-N-(3-(1H-Indol-3-yl)-1-oxo-1-(pyridin-4-ylamino)propan-2-yl)-2-fluoro-4-(4-((4-(trifluoromethyl)phenyl)sulfonyl)piperazin-1-yl)benzamide] | ≤ 10 nM | inhibited T. cruzi at the low micromolar concentrations
COC(=O)c1sccc1S(=O)(=O)N1CCN(c2ccc(C(=O)N[C@H](Cc3c[nH]c4ccccc34)C(=O)Nc3ccncc3)c(F)c2)CC1 [compound 7, (R)-methyl 3-((4-(4-((3-(1H-Indol-3-yl)-1-oxo-1-(pyridin-4-ylamino)propan-2-yl)carbamoyl)-3-fluorophenyl)piperazin-1-yl)sulfonyl)thiophene-2-carboxylate] | 20 ± 7 nM | inhibited T. cruzi at the low micromolar concentrations
O=C(N[C@H](Cc1c[nH]c2ccccc12)C(=O)Nc1ccncc1)c1ccc(N2CCN(S(=O)(=O)c3cccnc3)CC2)cc1F [compound 5, (R)-N-(3-(1H-Indol-3-yl)-1-oxo-1-(pyridin-4-ylamino)propan-2-yl)-2-fluoro-4-(4-(pyridin-3-ylsulfonyl)piperazin-1-yl)benzamide] | 15 ± 6 nM | inhibited T. cruzi at the low micromolar concentrations
O=C(O)c1ccc(S(=O)(=O)N2CCN(c3ccc(C(=O)N[C@H](Cc4c[nH]c5ccccc45)C(=O)Nc4ccncc4)c(F)c3)CC2)cc1 [compound 8, (R)-4-((4-(4-((3-(1H-Indol-3-yl)-1-oxo-1-(pyridin-4-ylamino)propan-2-yl)carbamoyl)-3-fluorophenyl)piperazin-1-yl)sulfonyl)benzoic acid] | 20 ± 7 nM | failed to elicit T. cruzi inhibition in cell culture at ≤10 μM

Now from value to compound, other results behind:

Kd (TcCYP51) | SMILES | anti-T. cruzi potency in cell culture, in words [1]
25 ± 6 nM | O=C(N[C@H](Cc1c[nH]c2ccccc12)C(=O)Nc1ccncc1)c1ccc(N2CCN(S(=O)(=O)C3CC3)CC2)cc1F [compound 10, (R)-N-(3-(1H-Indol-3-yl)-1-oxo-1-(pyridin-4-ylamino)propan-2-yl)-4-(4-(cyclopropylsulfonyl)piperazin-1-yl)-2-fluorobenzamide] | failed to elicit T. cruzi inhibition in cell culture at ≤10 μM
≤ 10 nM | O=C(N[C@H](Cc1c[nH]c2ccccc12)C(=O)Nc1ccncc1)c1ccc(N2CCN(S(=O)(=O)c3ccsc3C(=O)O)CC2)cc1F [compound 9, (R)-3-((4-(4-((3-(1H-Indol-3-yl)-1-oxo-1-(pyridin-4-ylamino)propan-2-yl)carbamoyl)-3-fluorophenyl)piperazin-1-yl)sulfonyl)thiophene-2-carboxylic acid] | failed to elicit T. cruzi inhibition in cell culture at ≤10 μM
19 ± 4 nM | CS(=O)(=O)N1CCN(c2ccc(C(=O)N[C@H](Cc3c[nH]c4ccccc34)C(=O)Nc3ccncc3)c(F)c2)CC1 [compound 11, (R)-N-(3-(1H-Indol-3-yl)-1-oxo-1-(pyridin-4-ylamino)propan-2-yl)-2-fluoro-4-(4-(methylsulfonyl)piperazin-1-yl)benzamide] | failed to elicit T. cruzi inhibition in cell culture at ≤10 μM
